Source: ChEMBL document CHEMBL3593168, “Structure-Based Design of Macrocyclic Coagulation Factor VIIa Inhibitors” (J Med Chem, 2015)

What was measured:
Coagulation factor IX = Coagulation factor IX (Homo sapiens, UniProt P00740); experiment: Inhibition of human F9a measured for 30 mins
How it was run: (§1)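 Ki measured against purified human enzymes (APC, FXa, FIXa, plasma kallikrein, thrombin, trypsin) at room temperature (25 °C) and averaged from two experiments.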

[1] = biological target: Coagulation factor VII/tissue factor (Homo sapiens, UniProt P08709); experiment: Inhibition of human recombinant TF/F7a complex using S2288 as substrate preincubated for 15 mins followed by protein addition measured for 60 mins; assay type: protein-complex assay
How it was run: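 Ki measured against recombinant human TF/FVIIa enzyme at room temperature (25 °C) and averaged from two experiments.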

[2] = biological target: Vitamin K-dependent protein C (Homo sapiens, UniProt P04070); experiment: Inhibition of human APC measured for 30 mins; how it was run: as §1
Trypsin = Trypsin (Homo sapiens, UniProt P07477+P07478+P35030); experiment: Inhibition of human trypsin measured for 30 mins; assay type: protein assay; how it was run: as §1
Prothrombin = Prothrombin (Homo sapiens, UniProt P00734); experiment: Inhibition of human thrombin using S2238 as substrate measured for 30 mins; how it was run: as §1
Coagulation factor X = Coagulation factor X (Homo sapiens, UniProt P00742); experiment: Inhibition of human F10a using S2222 as substrate measured for 30 mins; how it was run: as §1
Plasma = experiment: Anticoagulant activity in F7-deficient human plasma assessed as concentration required to double prothrombin time; assay type: functional
Plasma kallikrein = Plasma kallikrein (Homo sapiens, UniProt P03952); experiment: Inhibition of human plasma kallikrein using S2302 as substrate measured for 30 mins; how it was run: as §1
Kallikrein-1 = Kallikrein-1 (Homo sapiens, UniProt P06870); experiment: Inhibition of human tissue kallikrein 1 measured for 30 mins
How it was run: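 Purified human tissue kallikrein-1 assayed at 37 °C. Ki averaged from two experiments.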

Plasma kallikrein, sequence (P03952 20-390 limits assumed): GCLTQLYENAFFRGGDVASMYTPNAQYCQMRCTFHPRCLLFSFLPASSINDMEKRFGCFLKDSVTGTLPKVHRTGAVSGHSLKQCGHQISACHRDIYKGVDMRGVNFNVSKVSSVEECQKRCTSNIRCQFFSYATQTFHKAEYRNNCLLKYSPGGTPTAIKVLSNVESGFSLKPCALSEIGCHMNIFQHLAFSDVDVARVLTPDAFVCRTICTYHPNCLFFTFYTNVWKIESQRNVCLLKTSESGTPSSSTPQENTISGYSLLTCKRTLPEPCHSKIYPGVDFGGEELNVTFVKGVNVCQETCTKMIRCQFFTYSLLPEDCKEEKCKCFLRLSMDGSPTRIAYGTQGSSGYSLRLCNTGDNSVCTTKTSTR
Plasma kallikrein, sequence (P03952 391-638 limits assumed): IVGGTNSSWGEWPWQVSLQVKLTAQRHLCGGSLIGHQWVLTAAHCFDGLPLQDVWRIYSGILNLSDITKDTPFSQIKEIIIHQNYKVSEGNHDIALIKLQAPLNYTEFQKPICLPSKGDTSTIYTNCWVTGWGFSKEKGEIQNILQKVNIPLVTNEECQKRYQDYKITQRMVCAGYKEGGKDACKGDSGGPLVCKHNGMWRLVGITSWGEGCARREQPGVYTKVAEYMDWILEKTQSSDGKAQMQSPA
Coagulation factor IX, sequence (P00740 47-191 limits assumed): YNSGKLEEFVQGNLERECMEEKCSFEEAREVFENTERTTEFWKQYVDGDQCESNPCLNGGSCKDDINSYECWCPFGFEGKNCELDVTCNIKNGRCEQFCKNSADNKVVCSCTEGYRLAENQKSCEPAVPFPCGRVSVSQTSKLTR
Coagulation factor IX, sequence (P00740 227-461 limits assumed): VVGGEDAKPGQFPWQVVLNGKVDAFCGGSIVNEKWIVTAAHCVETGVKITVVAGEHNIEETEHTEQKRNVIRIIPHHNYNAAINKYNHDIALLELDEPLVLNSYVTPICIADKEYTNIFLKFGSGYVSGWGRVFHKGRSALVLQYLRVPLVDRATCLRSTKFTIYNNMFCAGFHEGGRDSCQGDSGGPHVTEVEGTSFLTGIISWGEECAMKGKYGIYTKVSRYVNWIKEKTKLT
Kallikrein-1, sequence (P06870 whole entry): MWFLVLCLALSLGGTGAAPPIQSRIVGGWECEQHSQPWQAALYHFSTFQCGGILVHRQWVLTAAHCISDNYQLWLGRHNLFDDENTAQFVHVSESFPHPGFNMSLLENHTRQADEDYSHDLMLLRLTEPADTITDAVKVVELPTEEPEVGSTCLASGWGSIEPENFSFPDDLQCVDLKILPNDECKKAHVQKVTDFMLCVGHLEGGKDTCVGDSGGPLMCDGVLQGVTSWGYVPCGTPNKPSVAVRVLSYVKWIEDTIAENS
Vitamin K-dependent protein C, sequence (P04070 43-197 limits assumed): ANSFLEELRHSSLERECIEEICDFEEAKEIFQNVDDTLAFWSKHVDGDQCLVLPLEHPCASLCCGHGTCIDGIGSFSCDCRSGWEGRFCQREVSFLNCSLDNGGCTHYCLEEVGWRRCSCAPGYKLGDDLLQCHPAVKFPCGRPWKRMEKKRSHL
Vitamin K-dependent protein C, sequence (P04070 212-461 limits assumed): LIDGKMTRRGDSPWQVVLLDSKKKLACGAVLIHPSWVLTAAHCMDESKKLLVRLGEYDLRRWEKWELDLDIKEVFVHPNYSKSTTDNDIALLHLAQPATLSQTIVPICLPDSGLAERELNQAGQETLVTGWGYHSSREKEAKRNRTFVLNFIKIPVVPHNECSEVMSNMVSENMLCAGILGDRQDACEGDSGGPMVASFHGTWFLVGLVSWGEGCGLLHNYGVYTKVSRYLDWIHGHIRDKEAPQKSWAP
Coagulation factor VII/tissue factor, sequence (P08709 61-212 limits assumed): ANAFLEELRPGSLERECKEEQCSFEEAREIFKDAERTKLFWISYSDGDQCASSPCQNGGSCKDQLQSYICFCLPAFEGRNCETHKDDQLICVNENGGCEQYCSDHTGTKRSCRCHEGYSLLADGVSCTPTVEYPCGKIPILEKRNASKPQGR
Coagulation factor VII/tissue factor, sequence (P08709 213-466 limits assumed): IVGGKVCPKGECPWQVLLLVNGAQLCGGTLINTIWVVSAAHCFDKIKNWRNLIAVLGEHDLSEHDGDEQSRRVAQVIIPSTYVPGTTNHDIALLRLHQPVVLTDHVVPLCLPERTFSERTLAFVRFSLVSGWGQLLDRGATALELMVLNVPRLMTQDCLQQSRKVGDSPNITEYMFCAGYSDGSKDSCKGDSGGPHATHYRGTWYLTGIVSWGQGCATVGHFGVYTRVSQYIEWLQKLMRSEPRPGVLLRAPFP
Coagulation factor VII/tissue factor, sequence (P13726 33-295 partner limits assumed): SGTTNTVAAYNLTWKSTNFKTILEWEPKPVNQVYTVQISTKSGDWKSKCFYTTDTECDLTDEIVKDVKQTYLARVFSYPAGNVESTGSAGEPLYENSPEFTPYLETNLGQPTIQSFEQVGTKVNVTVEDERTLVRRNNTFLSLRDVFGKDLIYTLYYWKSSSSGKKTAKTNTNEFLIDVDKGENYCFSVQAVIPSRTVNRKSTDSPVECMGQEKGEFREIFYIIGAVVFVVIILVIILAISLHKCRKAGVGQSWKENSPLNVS
Coagulation factor X, sequence (P00742 41-179 limits assumed): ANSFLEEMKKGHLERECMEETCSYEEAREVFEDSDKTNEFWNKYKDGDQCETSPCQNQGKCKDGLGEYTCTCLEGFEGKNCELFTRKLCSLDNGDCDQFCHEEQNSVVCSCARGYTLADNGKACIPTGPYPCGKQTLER
Coagulation factor X, sequence (P00742 235-488 limits assumed): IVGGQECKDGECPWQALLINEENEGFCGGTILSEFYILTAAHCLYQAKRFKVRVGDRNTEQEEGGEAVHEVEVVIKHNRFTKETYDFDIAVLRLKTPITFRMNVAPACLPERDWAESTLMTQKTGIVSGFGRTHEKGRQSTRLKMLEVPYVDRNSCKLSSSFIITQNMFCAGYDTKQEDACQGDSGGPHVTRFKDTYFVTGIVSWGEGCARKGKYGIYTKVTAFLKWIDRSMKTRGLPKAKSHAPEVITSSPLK

## CCS(=O)(=O)c1ccc2cc1CNC(=O)[C@H](Nc1ccc3c(N)nccc3c1)c1ccc(c(C)c1)CCCC(=O)N2
Coagulation factor IX
  Ki: 16000 nM
[1]
  Ki: 1.6 nM
[2]
  Ki: 830 nM
Trypsin
  Ki: 2700 nM
Prothrombin
  Ki: 6700 nM
Coagulation factor X
  Ki: 1000 nM
Plasma
  2PT: 1.2 µM
Plasma kallikrein
  Ki: 1700 nM
Kallikrein-1
  Ki: 100 nM

## CC(C)(C)S(=O)(=O)c1ccc2cc1CNC(=O)C(Nc1ccc3c(N)nccc3c1)c1ccc(cc1)CCCC(=O)N2 (racemic)
Coagulation factor IX
  Ki: > 35000 nM
[1]
  Ki: 30 nM
[2]
  Ki: 14000 nM
Trypsin
  Ki: > 6000 nM
Prothrombin
  Ki: > 13000 nM
Coagulation factor X
  Ki: 4800 nM
Plasma
  2PT: 8.6 µM
Plasma kallikrein
  Ki: > 6000 nM
Kallikrein-1
  Ki: 22 nM

## CC(=O)Nc1ccc(S(=O)(=O)C(C)C)c([C@H]2CCCN2C(=O)[C@H](Nc2ccc3c(N)nccc3c2)c2ccccc2)c1
[1]
  Ki: 8 nM
Plasma
  2PT: 12 µM

## Nc1nccc2cc(NC3C(=O)NCc4cccc(c4)NC(=O)CCc4ccc3cc4)ccc12 (stereo not drawn)
[1]
  Ki: 4600 nM

## Nc1nccc2cc(NC(C(=O)NCc3ccccc3)c3ccccc3)ccc12 (stereo not drawn)
[1]
  Ki: 54000 nM

## CCS(=O)(=O)c1ccc2cc1CNC(=O)[C@H](Nc1ccc3c(N)nccc3c1)c1ccc(cc1)CCCC(=O)N2
Coagulation factor IX
  Ki: > 35000 nM
[1]
  Ki: 8 nM
[2]
  Ki: 1300 nM
Trypsin
  Ki: 3600 nM
Prothrombin
  Ki: 5800 nM
Coagulation factor X
  Ki: 3200 nM
Plasma
  2PT: 1.6 µM
Plasma kallikrein
  Ki: 4600 nM
Kallikrein-1
  Ki: 100 nM

## CC(=O)Nc1cccc(CNC(=O)C(Nc2ccc3c(N)nccc3c2)c2ccccc2)c1 (stereo not drawn)
[1]
  Ki: 10000 nM

## Nc1nccc2cc(NC3C(=O)NCc4cccc(c4)NC(=O)CCCOc4ccc3cc4)ccc12 (stereo not drawn)
[1]
  Ki: 4600 nM

## Nc1nccc2cc(N[C@H]3C(=O)NCc4cccc(c4)NC(=O)CCCc4ccc3cc4)ccc12
Coagulation factor IX
  Ki: > 35000 nM
[1]
  Ki: 400 nM
[2]
  Ki: 2800 nM
Trypsin
  Ki: > 6000 nM
Prothrombin
  Ki: > 13000 nM
Coagulation factor X
  Ki: > 9000 nM
Plasma
  2PT: 26 µM
Plasma kallikrein
  Ki: > 6000 nM
Kallikrein-1
  Ki: 18 nM

## Nc1nccc2cc(NC3C(=O)NCc4cccc(c4)NC(=O)CCCc4ccc3cc4)ccc12 (stereo not drawn)
[1]
  Ki: 920 nM

## Nc1nccc2cc(N[C@@H]3C(=O)NCc4cccc(c4)NC(=O)CCCc4ccc3cc4)ccc12
[1]
  Ki: > 18000 nM

## CC(C)S(=O)(=O)c1ccc2cc1CNC(=O)[C@H](Nc1ccc3c(N)nccc3c1)c1ccc(cc1)CCCC(=O)N2
Coagulation factor IX
  Ki: > 35000 nM
[1]
  Ki: 5.2 nM
[2]
  Ki: 1800 nM
Trypsin
  Ki: 3000 nM
Prothrombin
  Ki: 4000 nM
Coagulation factor X
  Ki: 3300 nM
Plasma
  2PT: 1.4 µM
Plasma kallikrein
  Ki: 3600 nM
Kallikrein-1
  Ki: 100 nM

## Nc1nccc2cc(NC3C(=O)NCc4cccc(c4)NC(=O)CCCCc4ccc3cc4)ccc12 (stereo not drawn)
[1]
  Ki: 6100 nM

## CCS(=O)(=O)c1ccc2cc1CNC(=O)[C@H](Nc1ccc(C(=N)N)cc1)c1ccc(cc1)CCCC(=O)N2
Coagulation factor IX
  Ki: 34000 nM
[1]
  Ki: 0.7 nM
[2]
  Ki: 41 nM
Trypsin
  Ki: 58 nM
Prothrombin
  Ki: 180 nM
Coagulation factor X
  Ki: 5500 nM
Plasma
  2PT: 0.42 µM
Plasma kallikrein
  Ki: 50 nM
Kallikrein-1
  Ki: 1900 nM
